The term Ki denotes a measure of affinity in units of concentration, obtained from inhibition or displacement. Read a low Ki as higher affinity.

Drawing on ChEMBL document CHEMBL1134274, “Discovery of a series of nonpeptide small molecules that inhibit the binding of insulin-like growth factor (IGF) to IGF-binding proteins” (J Med Chem, 2001), this text covers Ki for 16 molecules.

In assay [1] the target is Insulin-like growth factor-binding protein 3 (Homo sapiens, UniProt P17936). As to the kind of experiment: Inhibitory activity against Insulin-like growth factor binding protein 3. The gist of the method: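 IGFBP-3 purified from human plasma (0.5 pmol, 2.5 nM added) incubated 2 h at room temperature with [125I]hIGF-I (30,000 cpm) and compound in 0.02% NP-40/PBS pH 7.2, in duplicate. Complex precipitated with ice-cold 20% BSA plus 20% PEG-8000 and centrifuged; pellet counted by γ-counter. Ki calculated from inhibition of binding.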
Chain of Insulin-like growth factor-binding protein 3 (P17936 whole entry): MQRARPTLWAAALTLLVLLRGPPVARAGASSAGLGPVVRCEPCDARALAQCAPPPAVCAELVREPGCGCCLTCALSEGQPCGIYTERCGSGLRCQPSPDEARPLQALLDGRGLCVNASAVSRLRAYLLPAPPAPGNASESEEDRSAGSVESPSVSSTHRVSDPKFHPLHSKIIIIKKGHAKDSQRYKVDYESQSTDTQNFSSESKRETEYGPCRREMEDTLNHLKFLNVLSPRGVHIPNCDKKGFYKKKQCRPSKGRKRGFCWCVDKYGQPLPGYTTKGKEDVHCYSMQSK

For assay [2], the target named is Insulin-like growth factor-binding protein 5 (Homo sapiens, UniProt P24593). As to the kind of experiment: The compound was tested for binding affinity against Insulin-like growth factor binding protein 5. The gist of the method:
(§1)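 Human IGFBP-1, -2, -4, -5 or -6 expressed in Sf9 insect cells (baculovirus), purified on hIGF-II affinity column then reversed-phase HPLC. 0.5 pmol binding protein incubated with [125I]hIGF-I (30,000 cpm) and increasing compound concentrations, 2 h at room temperature, in 0.02% NP-40/PBS pH 7.2, in duplicate. Complex precipitated with BSA/PEG; pellet radioactivity counted to give dose–response curves.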

Assay [3] addresses T1, Insulin-like growth factor-binding protein 4 (Homo sapiens, UniProt P22692).
T1 sequence (P22692 whole entry): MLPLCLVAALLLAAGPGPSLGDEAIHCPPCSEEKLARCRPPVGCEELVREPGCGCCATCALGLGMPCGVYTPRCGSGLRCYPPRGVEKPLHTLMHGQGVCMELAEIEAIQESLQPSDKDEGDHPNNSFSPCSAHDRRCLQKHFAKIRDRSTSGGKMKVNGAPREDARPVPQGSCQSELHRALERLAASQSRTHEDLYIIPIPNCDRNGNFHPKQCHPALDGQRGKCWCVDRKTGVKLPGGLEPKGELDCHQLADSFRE
The experiment in a line: The compound was tested for binding affinity against Insulin-like growth factor binding protein 4. The essentials:
as §1

The target of assay [4] is T2, Insulin-like growth factor-binding protein 1 (Homo sapiens, UniProt P08833).
T2 sequence (P08833 whole entry): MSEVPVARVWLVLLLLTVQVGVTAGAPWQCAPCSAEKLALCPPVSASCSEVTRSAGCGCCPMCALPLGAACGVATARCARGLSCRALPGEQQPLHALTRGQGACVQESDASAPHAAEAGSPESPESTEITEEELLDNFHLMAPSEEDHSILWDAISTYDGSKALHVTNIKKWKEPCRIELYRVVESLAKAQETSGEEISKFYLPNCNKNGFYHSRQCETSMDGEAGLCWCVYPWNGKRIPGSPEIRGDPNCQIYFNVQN
As to the kind of experiment: The compound was tested for binding affinity against insulin-like growth factor binding protein 1. The gist of the method:
as §1

In assay [5] the target is T3, Insulin-like growth factor-binding protein 2 (Homo sapiens, UniProt P18065).
T3 sequence (P18065 whole entry): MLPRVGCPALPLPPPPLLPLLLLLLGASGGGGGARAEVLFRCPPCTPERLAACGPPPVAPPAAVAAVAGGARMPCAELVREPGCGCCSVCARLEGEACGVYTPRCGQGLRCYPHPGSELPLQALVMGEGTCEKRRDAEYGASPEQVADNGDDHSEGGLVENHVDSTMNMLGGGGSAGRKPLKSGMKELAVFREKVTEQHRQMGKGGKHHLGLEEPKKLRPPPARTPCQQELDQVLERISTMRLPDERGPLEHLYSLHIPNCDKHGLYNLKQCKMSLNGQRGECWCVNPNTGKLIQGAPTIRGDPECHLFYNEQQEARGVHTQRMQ
The experiment in a line: The compound was tested for binding affinity against insulin-like growth factor binding protein 2. The gist of the method: as §1

The target of assay [6] is T4, Insulin-like growth factor-binding protein 6 (Homo sapiens, UniProt P24592).
T4 sequence (P24592 whole entry): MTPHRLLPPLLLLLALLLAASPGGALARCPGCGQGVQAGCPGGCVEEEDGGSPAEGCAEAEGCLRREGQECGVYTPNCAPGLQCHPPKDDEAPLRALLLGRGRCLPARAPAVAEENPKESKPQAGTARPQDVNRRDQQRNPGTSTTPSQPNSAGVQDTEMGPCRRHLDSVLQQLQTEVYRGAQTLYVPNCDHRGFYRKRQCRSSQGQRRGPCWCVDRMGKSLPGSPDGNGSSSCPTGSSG
As to the kind of experiment: The compound was tested for binding affinity against Insulin-like growth factor binding protein 6. The gist of the method: as §1

Chain of Insulin-like growth factor-binding protein 5 (P24593 whole entry): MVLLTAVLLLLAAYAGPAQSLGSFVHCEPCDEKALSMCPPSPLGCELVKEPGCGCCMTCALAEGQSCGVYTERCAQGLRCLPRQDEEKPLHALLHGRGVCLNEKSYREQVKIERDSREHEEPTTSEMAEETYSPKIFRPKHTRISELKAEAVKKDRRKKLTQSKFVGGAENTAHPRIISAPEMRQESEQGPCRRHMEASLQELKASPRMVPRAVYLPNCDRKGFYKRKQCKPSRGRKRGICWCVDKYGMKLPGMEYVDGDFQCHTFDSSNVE

Molecule `COc1ccc(C(=O)c2[nH]c(=O)cc3cc(OC)c(OC)cc23)cc1OC` returned an inhibitory constant (Ki) in assay [1] of over 10000 nM.

`COc1cc2c(C(=O)c3ccc(O)c(O)c3)nc(C(=O)O)cc2c(Br)c1O` registered a Ki in assay [1] of 70 nM.

For the molecule `CCOC(=O)c1cc2cc(OC)c(OC)cc2c(C(=O)c2ccc(OC)c(OC)c2)n1`, the Ki in assay [1] is over 10000 nM.

Consider `O=C(O)c1cc2cc(O)c(O)cc2c(C(=O)c2cccc3ccccc23)n1`, for which the affinity in assay [1] corresponds to a Ki of 27 nM.

The molecule `O=C(O)c1cc2cc(O)c(O)cc2c(C(=O)c2ccc(Cl)cc2Cl)n1` came in with a Ki in assay [1] of 44 nM.

The molecule `O=C(c1ccc(O)c(O)c1)c1nccc2cc(O)c(O)cc12` came in with a Ki in assay [1] of 58 nM. This Ki and that of the molecule before are within 1.5-fold of each other.

Turning to `O=C(c1ccc(O)c(O)c1)c1nc(O)cc2cc(O)c(O)cc12`, the Ki stood at 20.9 nM in assay [2]; 6.23 nM in assay [3]; 34.2 nM in assay [4]; 17.1 nM in assay [5]; 84.6 nM in assay [6]; 28 nM in assay [1].

On to `O=C(O)c1cc2cc(O)c(O)cc2c(C(=O)c2ccc3ccccc3c2)n1`, for which the inhibition constant (Ki) in assay [1] came out at 13 nM.

In assay [1], `COc1ccc(C(=O)c2nc(C(=O)O)cc3cc(OC)c(OC)cc23)cc1O` returned a Ki of over 10000 nM.

In assay [1], `COc1cc2cc(C(=O)O)nc(C(=O)c3ccc(O)c(O)c3)c2c(Br)c1O` came in with a Ki of 140 nM.

As to `O=C(O)c1cc2cc(O)c(O)cc2c(C(=O)c2ccc3c(c2)OCO3)n1`, the Ki in assay [1] was found to be 70 nM.

With `O=C(O)c1cc2cc(O)c(O)cc2c(C(=O)c2ccc(O)c(O)c2)n1`, the Ki in assay [2] was 5.2 nM; in assay [3], 1.04 nM; in assay [4] it was 5.07 nM; in assay [5], 2.07 nM; in assay [6], 23.6 nM; in assay [1], 5.6 nM.

In turn, `Oc1cc2cc(O)c(O)cc2c(Cc2ccc(O)c(O)c2)n1` had a Ki in assay [1] of 29 nM.

The molecule `COc1cc2cc(C(=O)O)nc(C(=O)c3ccc(O)c(O)c3)c2cc1OC` showed a Ki in assay [1] of over 10000 nM.

In assay [1], `COc1ccc(C(=O)c2nc(C(=O)O)cc3cc(OC)c(O)cc23)cc1O` yielded a Ki of 320 nM.

Take `O=C(O)c1cc2cc(O)c(O)cc2c(Cc2ccc(O)c(O)c2)n1`: in assay [1], the affinity, expressed as Ki, was 7.5 nM. This Ki is about 43-fold lower than that of the molecule before.
